Test results published in ChEMBL document CHEMBL6074702, “Discovery of 4-(5-Membered)Heteroarylether-6-methylpicolinamide Negative Allosteric Modulators of Metabotropic Glutamate Receptor Subtype 5” (ACS Med Chem Lett, 2024).
Values belong to the molecule of their own block, whether it stands above or below them. Calls of active or inactive are those of the source. The calls are words filed in the database; no cut-off is given here.

Legend:
[1] = molecular target: Metabotropic glutamate receptor 1 (Homo sapiens) (UniProt Q13255); assay: Negative allosteric modulation of tetracycline-inducible human mGlu1 receptor expressed in human T-REx-293 cells by calcium mobilization assay; assay type: functional, cell-based
[2] = molecular target: Metabotropic glutamate receptor 2 (Homo sapiens) (UniProt Q14416); assay: Negative allosteric modulation of human mGlu2 receptor expressed in HEK293 cells harboring GIRK by thallium flux assay; assay type: cell-based
[3] = molecular target: Metabotropic glutamate receptor 3 (Homo sapiens) (UniProt Q14832); assay: Negative allosteric modulation of human mGlu3 receptor expressed in HEK293 cells harboring GIRK assessed as maximal inhibition response by thallium flux assay relative to glutamate; assay type: cell-based; details: filed as negative allosteric modulator
[4] = molecular target: Metabotropic glutamate receptor 4 (Homo sapiens) (UniProt Q14833); assay: Negative allosteric modulation of human mGlu4 receptor expressed in CHO cells co-expressing Gqi5 assessed as inhibition of glutamate induced calcium mobilization preincubated for 142 sec followed by glutamate addition at EC20 concentration for 120 sec and measured after 40 sec addition of glutamate at EC80 concentration by Fluo-4 AM dye based fluorescence assay relative to glutamate; assay type: functional, cell-based; details: time 302.0 sec
[5] = molecular target: Metabotropic glutamate receptor 7 (Homo sapiens) (UniProt Q14831); assay: (§1) Negative allosteric modulation of human mGlu7 receptor expressed in HEK293-A co-expressing Galpha15 assessed as inhibition of DL-AP4 induced-calcium mobilization preincubated for 140 sec followed by DL-AP4 addition at EC20 concentration for 125 sec and measured after 90 sec addition of glutamate at EC80 concentration by Fluo-4 AM dye based fluorescence assay; assay type: functional, cell-based; details: time 355.0 sec
Summary of the method: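 HEK293 cells stably co-expressing human mGlu7 and mouse Gα15 were plated at 15,000/well in dialyzed-FBS medium and grown overnight at 37 °C. They were loaded with Fluo-4-AM (final 1.15 μM) for 50 min at RT, then read at RT in a triple-add assay with DL-AP4 as agonist. Compounds were run as 10-point 1:3 curves; ex 480/em 530 nm. Data were normalized to maximal agonist response and fitted to a four-parameter logistic equation.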

[6] = molecular target: Metabotropic glutamate receptor 8 (Homo sapiens) (UniProt O00222); assay: as §1, with “mGlu8” for “mGlu7 receptor”, “HEK293-A” for “HEK293-A co-expressing Galpha15”, “glutamate” for “DL-AP4”; assay type: functional, cell-based; details: time 355.0 sec
Summary of the method: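 HEK293 cells stably co-expressing human mGlu8 and mouse Gα15 were plated at 15,000/well and grown overnight. Fluo-4-AM (final 1.15 μM) was loaded for 50 min at 37 °C, […]. The FDSS run was at RT: compound, then glutamate EC20, then EC80 additions. Compounds were run as 10-point 1:3 curves; ex 480/em 530 nm. Data were normalized to glutamate ECmax and fitted to a four-parameter logistic equation.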

[7] = Drug metabolism in cryopreserved human Hepatocyte assessed as amide hydrolysis mediated metabolite formation at 10 uM measured after 4 hrs; assay type: ADME, cell-based; details: hepatocytes
Summary of the method: (§2)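 Rat, dog, monkey and human hepatocytes were incubated with 10 μM compound and sampled at 0 and 4 h. Metabolites were tentatively identified by accurate-mass LC-MS (observed m/z). Retention times were taken from MS extracted ion chromatograms.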

[8] = Drug metabolism in cryopreserved rat Hepatocyte assessed as amide hydrolysis mediated metabolite formation at 10 uM measured after 4 hrs; assay type: ADME, cell-based; details: hepatocytes; summary of the method: as §2
[9] = Drug metabolism in cryopreserved dog Hepatocyte assessed as amide hydrolysis mediated metabolite formation at 10 uM measured after 4 hrs; assay type: ADME, cell-based, Canis lupus familiaris; details: hepatocytes; summary of the method: as §2
[10] = Drug metabolism in cryopreserved cynomolgus monkey Hepatocyte assessed as amide hydrolysis mediated metabolite formation at 10 uM measured after 4 hrs; assay type: ADME, cell-based, Macaca fascicularis; details: hepatocytes; summary of the method: as §2
[11] = Unbound fraction in rat plasma at 5 uM incubated for 6 hrs by equilibrium dialysis based LC-MS/MS analysis; assay type: ADME, cell-free
Summary of the method: (§3)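 Equilibrium dialysis of plasma spiked at 5 μM final against DPBS, in triplicate, 6 h at 37 °C. Samples were matrix-matched, acetonitrile-extracted with carbamazepine as internal standard, and analyzed by LC-MS/MS. fu = buffer-side/plasma-side analyte:IS peak area ratio, mean of 3 replicates.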

[12] = Unbound fraction in rat brain at 1 uM incubated for 6 hrs by equilibrium dialysis based LC-MS/MS analysis; assay type: ADME, tissue-based
Summary of the method: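 Naïve rat brain was homogenized in DPBS (1:3 w/w) and dialyzed against DPBS at 1 μM final, in triplicate, 6 h at 37 °C. Quantification was by LC-MS/MS. Diluted fu2 = buffer/homogenate peak area ratio, corrected to undiluted fu using the 1/4 dilution equation; mean of 3 replicates.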

[13] = Ratio of unbound drug concentration in Sprague-Dawley rat brain to plasma at 0.2 mg/kg, iv measured after 0.25 hrs by LC-MS/MS analysis; assay type: ADME, organism-based
Summary of the method: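 Male Sprague Dawley rats (n = 1) received a single IV dose through a jugular catheter, formulated in 10% ethanol/40% PEG400/50% DMSO at 0.5 mL/kg. Terminal plasma (K2EDTA) and whole brain were taken at 15 min. Brain was homogenized in isopropanol:water 7:3. Samples were acetonitrile-precipitated with carbamazepine as internal standard and quantified by LC-MS/MS against a plasma standard curve, with dilution correction.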

[14] = Unbound fraction in human plasma at 5 uM incubated for 6 hrs by equilibrium dialysis based LC-MS/MS analysis; assay type: ADME, cell-free; summary of the method: as §3

Metabotropic glutamate receptor 4 (Homo sapiens), sequence (Q14833 whole entry): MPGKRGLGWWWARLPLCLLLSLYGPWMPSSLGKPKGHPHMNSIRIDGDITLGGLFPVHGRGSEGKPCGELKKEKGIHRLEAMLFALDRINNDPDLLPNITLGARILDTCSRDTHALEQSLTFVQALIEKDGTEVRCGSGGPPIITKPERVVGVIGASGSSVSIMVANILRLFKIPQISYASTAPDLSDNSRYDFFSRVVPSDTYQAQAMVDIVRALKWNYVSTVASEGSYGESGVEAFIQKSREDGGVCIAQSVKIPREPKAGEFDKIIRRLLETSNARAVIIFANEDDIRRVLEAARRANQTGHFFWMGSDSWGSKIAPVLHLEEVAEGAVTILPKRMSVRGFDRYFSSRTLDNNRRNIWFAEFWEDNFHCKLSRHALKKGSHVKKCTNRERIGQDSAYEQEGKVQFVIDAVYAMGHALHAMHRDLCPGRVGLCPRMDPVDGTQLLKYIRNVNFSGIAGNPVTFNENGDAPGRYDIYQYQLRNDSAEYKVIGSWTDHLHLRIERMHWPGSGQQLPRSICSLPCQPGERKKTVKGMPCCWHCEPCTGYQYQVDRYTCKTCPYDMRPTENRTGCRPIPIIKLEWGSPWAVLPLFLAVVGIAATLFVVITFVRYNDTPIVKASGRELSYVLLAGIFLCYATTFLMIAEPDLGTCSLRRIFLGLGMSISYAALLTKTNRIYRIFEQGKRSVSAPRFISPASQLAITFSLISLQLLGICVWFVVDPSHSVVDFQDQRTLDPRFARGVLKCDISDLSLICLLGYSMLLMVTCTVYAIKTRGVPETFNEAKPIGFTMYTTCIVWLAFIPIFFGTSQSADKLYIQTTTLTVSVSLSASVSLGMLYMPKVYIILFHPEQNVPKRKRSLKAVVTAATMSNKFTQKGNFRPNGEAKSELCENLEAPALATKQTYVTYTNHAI
Metabotropic glutamate receptor 3 (Homo sapiens), sequence (Q14832 23-879 limits assumed): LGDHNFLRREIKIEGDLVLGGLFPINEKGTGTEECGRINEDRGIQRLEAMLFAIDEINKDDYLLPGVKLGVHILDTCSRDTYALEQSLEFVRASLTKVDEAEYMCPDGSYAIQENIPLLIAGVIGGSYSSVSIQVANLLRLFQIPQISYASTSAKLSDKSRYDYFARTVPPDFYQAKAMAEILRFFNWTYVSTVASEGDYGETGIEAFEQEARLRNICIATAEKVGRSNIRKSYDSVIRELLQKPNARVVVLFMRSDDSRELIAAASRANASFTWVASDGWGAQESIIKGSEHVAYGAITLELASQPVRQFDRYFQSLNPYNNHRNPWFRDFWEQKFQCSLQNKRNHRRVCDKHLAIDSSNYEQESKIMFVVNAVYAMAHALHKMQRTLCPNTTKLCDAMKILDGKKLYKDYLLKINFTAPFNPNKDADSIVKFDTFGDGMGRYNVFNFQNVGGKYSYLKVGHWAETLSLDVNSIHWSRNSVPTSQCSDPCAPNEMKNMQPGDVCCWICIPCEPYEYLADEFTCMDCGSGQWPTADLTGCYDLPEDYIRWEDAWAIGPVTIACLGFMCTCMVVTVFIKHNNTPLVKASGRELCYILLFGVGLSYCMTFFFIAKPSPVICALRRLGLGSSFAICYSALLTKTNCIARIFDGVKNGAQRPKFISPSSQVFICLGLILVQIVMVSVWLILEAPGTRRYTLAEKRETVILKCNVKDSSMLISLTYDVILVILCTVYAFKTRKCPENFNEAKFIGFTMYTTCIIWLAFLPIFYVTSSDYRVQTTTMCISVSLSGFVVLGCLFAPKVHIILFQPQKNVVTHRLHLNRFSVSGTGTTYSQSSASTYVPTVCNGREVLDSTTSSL
Metabotropic glutamate receptor 2 (Homo sapiens), sequence (Q14416 19-872 limits assumed): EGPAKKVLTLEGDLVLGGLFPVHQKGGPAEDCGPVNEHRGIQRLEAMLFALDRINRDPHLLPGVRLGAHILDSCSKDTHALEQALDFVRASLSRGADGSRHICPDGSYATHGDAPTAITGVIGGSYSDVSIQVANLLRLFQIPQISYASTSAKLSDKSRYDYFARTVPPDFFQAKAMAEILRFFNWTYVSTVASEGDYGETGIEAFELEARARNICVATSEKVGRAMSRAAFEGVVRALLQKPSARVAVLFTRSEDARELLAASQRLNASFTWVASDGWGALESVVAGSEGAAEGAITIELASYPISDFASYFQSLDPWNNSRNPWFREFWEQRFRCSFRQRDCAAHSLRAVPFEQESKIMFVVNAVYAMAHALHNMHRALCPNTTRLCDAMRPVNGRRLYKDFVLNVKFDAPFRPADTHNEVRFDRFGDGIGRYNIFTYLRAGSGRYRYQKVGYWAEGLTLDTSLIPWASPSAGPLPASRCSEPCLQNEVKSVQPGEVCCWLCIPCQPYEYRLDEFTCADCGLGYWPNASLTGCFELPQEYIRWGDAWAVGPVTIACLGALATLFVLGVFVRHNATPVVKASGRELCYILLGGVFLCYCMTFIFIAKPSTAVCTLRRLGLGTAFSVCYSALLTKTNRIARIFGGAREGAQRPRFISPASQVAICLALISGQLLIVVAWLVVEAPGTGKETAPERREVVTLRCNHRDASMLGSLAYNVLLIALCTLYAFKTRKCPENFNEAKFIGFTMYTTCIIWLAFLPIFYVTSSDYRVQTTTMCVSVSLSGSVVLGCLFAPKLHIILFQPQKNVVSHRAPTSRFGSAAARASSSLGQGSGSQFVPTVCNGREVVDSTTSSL
Metabotropic glutamate receptor 7 (Homo sapiens), sequence (Q14831 whole entry): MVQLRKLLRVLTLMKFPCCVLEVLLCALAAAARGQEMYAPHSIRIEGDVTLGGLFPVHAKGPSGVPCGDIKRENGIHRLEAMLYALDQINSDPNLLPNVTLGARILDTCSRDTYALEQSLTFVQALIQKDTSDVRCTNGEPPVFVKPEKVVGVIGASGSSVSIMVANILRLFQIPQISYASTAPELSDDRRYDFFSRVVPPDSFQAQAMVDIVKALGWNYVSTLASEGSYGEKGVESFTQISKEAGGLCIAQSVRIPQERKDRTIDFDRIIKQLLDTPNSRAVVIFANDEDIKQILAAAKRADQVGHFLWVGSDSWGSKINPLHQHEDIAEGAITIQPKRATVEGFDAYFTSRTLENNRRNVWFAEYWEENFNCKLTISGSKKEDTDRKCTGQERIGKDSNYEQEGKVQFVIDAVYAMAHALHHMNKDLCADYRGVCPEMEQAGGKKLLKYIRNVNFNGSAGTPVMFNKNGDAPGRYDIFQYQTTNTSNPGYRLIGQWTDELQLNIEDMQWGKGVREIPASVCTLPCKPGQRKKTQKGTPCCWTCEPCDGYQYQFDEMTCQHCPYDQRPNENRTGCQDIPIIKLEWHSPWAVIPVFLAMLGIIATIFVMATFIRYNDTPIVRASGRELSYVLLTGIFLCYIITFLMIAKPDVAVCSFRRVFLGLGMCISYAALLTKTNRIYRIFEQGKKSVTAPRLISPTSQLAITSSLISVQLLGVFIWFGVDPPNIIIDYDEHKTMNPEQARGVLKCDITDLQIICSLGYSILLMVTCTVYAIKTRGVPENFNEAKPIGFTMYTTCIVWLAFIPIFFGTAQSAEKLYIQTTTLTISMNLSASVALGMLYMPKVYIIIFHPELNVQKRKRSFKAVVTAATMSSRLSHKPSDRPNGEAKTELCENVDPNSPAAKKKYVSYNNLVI
Metabotropic glutamate receptor 1 (Homo sapiens), sequence (Q13255 19-1194 limits assumed): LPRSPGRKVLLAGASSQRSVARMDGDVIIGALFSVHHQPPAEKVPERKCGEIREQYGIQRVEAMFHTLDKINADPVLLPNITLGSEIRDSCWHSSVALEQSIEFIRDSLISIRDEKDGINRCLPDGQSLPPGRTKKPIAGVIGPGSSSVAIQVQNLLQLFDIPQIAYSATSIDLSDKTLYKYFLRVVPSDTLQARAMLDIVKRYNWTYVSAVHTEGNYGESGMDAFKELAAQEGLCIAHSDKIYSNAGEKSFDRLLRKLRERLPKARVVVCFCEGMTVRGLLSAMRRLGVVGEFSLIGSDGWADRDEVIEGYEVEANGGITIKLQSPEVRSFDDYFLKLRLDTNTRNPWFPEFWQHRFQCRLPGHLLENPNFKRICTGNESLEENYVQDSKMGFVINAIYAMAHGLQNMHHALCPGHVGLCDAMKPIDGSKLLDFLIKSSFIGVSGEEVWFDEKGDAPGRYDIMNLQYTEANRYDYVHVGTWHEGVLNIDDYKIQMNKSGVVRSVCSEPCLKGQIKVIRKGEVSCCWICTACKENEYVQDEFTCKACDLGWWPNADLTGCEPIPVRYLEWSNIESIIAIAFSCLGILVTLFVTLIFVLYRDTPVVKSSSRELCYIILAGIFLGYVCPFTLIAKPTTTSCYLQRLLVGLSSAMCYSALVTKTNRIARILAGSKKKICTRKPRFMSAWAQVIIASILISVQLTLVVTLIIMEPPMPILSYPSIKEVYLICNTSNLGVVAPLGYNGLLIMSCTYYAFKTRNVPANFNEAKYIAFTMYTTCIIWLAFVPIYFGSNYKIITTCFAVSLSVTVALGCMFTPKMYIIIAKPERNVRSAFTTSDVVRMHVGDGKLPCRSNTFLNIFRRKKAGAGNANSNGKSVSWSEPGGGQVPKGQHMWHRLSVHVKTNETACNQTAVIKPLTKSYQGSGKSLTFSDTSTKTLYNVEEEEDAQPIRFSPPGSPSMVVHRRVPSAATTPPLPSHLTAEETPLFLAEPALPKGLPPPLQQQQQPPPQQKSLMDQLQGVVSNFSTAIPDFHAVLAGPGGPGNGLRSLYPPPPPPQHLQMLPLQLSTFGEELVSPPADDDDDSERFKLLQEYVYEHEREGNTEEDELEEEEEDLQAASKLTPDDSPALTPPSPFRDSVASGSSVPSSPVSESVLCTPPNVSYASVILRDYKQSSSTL

Activity [1]: inactive | Activity [2]: inactive | Imax [3]: 58% | Activity [4]: inactive | Activity [5]: inactive | Activity [6]: inactive | Drug metabolism [7]: metabolite_detected | Drug metabolism [8]: metabolite_detected | Drug metabolism [9]: metabolite_detected | Drug metabolism [10]: metabolite_detected
SMILES: Cc1cc(Oc2cnn(C)c2)cc(C(=O)Nc2ccc(F)cn2)n1

Fu [11]: Not_determined(Unstable) | Fu [12]: 0.002 | K(p,uu,brain) [13]: Not_determined(Unstable)
SMILES: Cc1cc(Oc2cnn(C)c2C(F)(F)F)cc(C(=O)Nc2ccc(F)cn2)n1

Fu [11]: Not_determined(Unstable) | Fu [14]: 0.004 | Fu [12]: 0.003 | K(p,uu,brain) [13]: Not_determined(Unstable)
SMILES: Cc1cc(Oc2cnn(C)c2C(F)(F)F)cc(C(=O)Nc2nc(C)cs2)n1

Fu [11]: Not_determined(Unstable) | K(p,uu,brain) [13]: Not_determined(Unstable)
SMILES: Cc1cccc(NC(=O)c2cc(Oc3cnn(C)c3C(F)(F)F)cc(C)n2)n1

Fu [11]: 0.219
SMILES: Cc1cc(Oc2ccnn2C)cc(C(=O)Nc2nc(C)cs2)n1

Fu [11]: Not_determined(Unstable) | K(p,uu,brain) [13]: Not_determined(Unstable)
SMILES: Cc1cccc(NC(=O)c2cc(Oc3cc(C)nn3C)cc(C)n2)n1

Fu [11]: Not_determined(Unstable) | K(p,uu,brain) [13]: Not_determined(Unstable)
SMILES: Cc1cccc(NC(=O)c2cc(Oc3ccnn3C)cc(C)n2)n1
